Test [1] is filed under the species Rattus norvegicus. As to the kind of experiment: Hypotensive activity in Wistar rat assessed as reduction in methoxamine-induced systolic blood pressure response. It counts as functional, organism-based. The following applies: Artery. In outline:
(§1)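 In anaesthetized rats, pressor responses were evoked by i.v. epinephrine, norepinephrine or methoxamine. Blood pressure was recorded through a heparin-saline-filled cannula in the carotid artery.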

The test system of test [2] is Rattus norvegicus. Briefly: Hypotensive activity in normotensive Wistar rat assessed as decrease in systolic blood pressure at 20 mg/kg, iv administered as single dose. It counts as functional, organism-based. Also noted: dose 20 mg/kg. The following applies: Artery.
The species named for test [3] is Rattus norvegicus. Briefly: Hypotensive activity in Wistar rat assessed as reduction in epinephrine-induced systolic blood pressure response. It counts as functional, organism-based. The note with it: Artery. In outline: as §1
Test [4] has as its target T1, Adrenergic receptor alpha-1 (Rattus norvegicus, UniProt P15823+P23944+P43140).
T1 sequence (P15823 whole entry): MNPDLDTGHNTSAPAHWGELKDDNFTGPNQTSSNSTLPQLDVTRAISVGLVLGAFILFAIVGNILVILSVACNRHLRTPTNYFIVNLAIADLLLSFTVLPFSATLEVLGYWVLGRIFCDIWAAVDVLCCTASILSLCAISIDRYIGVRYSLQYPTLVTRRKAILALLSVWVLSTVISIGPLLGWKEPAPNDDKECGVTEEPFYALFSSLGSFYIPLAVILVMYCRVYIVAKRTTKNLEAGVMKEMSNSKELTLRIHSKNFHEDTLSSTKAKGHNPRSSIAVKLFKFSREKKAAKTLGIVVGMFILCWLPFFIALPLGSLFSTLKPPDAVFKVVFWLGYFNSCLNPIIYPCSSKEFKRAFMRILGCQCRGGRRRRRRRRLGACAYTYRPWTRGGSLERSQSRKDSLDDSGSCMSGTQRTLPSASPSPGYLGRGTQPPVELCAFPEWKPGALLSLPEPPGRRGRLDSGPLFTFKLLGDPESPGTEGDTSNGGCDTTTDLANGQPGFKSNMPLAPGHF
T1 sequence (P23944 whole entry): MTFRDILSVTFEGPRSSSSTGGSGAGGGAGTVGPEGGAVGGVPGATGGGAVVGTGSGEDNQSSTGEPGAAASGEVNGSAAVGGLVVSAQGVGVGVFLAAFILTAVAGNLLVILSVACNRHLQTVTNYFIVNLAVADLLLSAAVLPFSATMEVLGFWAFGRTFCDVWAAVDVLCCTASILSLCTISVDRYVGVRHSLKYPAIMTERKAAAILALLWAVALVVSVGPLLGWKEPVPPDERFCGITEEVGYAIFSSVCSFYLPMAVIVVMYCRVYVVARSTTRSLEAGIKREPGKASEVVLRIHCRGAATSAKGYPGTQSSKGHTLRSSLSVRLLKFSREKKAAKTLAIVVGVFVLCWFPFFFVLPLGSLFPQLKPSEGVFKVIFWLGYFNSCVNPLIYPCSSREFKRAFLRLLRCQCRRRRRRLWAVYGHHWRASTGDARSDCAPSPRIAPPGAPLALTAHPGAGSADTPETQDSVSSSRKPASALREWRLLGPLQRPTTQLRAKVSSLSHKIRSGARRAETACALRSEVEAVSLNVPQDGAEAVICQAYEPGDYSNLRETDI
T1 sequence (P43140 whole entry): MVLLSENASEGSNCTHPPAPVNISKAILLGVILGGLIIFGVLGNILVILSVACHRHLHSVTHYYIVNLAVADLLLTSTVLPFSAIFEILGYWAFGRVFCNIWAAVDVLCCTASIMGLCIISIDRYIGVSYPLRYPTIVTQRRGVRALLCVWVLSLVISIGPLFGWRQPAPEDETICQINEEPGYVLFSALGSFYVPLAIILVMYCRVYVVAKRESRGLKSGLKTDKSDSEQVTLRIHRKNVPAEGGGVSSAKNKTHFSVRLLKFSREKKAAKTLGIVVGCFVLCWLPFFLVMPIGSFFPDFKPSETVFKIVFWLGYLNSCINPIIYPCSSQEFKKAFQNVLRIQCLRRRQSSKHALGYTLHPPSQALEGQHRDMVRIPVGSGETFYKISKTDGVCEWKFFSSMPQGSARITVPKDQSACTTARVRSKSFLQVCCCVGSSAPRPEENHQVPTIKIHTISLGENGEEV
Briefly: Displacement of [3H]prazosin from alpha1 adrenergic receptor in rat cerebral cortex by liquid scintillation counting. The format is tissue-based. An outline of the steps:
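Rat cerebral cortex was homogenized in ice-cold 50 mM Tris–HCl pH 7.6, centrifuged 20 000 × g for 20 min at 0–4 °C, and washed once more. Membranes were incubated with [3H]prazosin 0.2 nM and seven to eight compound concentrations (10^-11–10^-4 M), with phentolamine defining nonspecific binding. Bound ligand was filtered on glass fiber and counted by liquid scintillation. Runs were in duplicate, and Ki was calculated by Cheng–Prusoff.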

The target in test [5] is T2, Adrenergic receptor alpha-2 (Rattus norvegicus, UniProt P22086+P19328+P22909).
T2 sequence (P22086 whole entry): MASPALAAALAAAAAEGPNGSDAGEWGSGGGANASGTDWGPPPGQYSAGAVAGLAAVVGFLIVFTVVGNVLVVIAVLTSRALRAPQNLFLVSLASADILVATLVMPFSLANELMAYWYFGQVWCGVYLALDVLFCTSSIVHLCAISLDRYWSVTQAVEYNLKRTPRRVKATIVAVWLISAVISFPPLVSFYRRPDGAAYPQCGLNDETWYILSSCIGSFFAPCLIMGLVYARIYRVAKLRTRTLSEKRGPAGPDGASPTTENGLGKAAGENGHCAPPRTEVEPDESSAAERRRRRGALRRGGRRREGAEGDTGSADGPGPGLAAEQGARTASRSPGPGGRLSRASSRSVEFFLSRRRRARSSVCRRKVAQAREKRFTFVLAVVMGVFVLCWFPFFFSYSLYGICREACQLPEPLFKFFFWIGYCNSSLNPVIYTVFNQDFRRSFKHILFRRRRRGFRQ
T2 sequence (P19328 whole entry): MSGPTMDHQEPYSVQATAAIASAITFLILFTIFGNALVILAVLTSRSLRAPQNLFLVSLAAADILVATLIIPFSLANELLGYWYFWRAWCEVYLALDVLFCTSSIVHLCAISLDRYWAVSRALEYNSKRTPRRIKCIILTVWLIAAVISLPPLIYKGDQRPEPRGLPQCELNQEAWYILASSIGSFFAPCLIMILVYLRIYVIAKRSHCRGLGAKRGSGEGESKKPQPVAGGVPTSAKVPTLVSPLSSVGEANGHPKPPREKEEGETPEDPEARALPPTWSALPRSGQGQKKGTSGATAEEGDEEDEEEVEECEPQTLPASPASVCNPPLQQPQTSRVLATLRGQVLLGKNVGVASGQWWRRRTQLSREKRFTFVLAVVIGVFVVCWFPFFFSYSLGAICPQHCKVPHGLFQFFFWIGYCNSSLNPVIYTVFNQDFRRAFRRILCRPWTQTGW
T2 sequence (P22909 whole entry): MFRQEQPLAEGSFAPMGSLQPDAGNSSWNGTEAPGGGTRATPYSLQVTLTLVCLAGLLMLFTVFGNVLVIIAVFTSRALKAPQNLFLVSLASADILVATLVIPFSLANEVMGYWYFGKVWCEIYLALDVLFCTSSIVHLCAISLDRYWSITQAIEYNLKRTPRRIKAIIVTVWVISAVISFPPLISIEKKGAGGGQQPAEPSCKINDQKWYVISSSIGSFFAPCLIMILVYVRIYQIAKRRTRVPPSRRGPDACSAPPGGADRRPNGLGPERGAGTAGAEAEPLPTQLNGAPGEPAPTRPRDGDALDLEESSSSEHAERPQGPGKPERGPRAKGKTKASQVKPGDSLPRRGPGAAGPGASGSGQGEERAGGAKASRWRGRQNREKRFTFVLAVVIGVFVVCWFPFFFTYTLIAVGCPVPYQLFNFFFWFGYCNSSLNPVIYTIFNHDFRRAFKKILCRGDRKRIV
As to the kind of experiment: Displacement of [3H]clonidine from alpha2 adrenergic receptor in rat cerebral cortex by liquid scintillation counting. The format is tissue-based. An outline of the steps:
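Rat cerebral cortex membranes were prepared in ice-cold 50 mM Tris–HCl pH 7.6 (20 000 × g, 20 min, 0–4 °C, washed twice). They were incubated with [3H]clonidine 2 nM and seven to eight compound concentrations (10^-11–10^-4 M), with excess unlabelled clonidine defining nonspecific binding. Samples were glass-fiber filtered and counted by liquid scintillation, in duplicate. Ki was calculated by Cheng–Prusoff.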

Test [6] is filed under the species Rattus norvegicus. Briefly: Hypotensive activity in Wistar rat assessed as reduction in norepinephrine-induced systolic blood pressure response. It counts as functional, organism-based. The note with it: Artery. In outline:
as §1

Test [7] relates to Rattus norvegicus. Briefly: Hypotensive activity in normotensive Wistar rat assessed as decrease in diastolic blood pressure at 20 mg/kg, iv administered as single dose. The format is functional, organism-based. Also noted: dose 20 mg/kg. The note with it: Artery.
The test system of test [8] is Rattus norvegicus. As to the kind of experiment: Antiarrhythmic activity against adrenaline-induced arrhythmia in iv dosed rat assessed as inhibition of cardiac rhythm disturbance administered 15 mins before adrenaline challenge. It counts as functional. The note with it: Heart. In outline:
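Rats anaesthetized with thiopental 60 mg/kg ip received the compound i.v. 15 min before an i.v. adrenaline challenge. Rhythm disturbances were recorded for 15 min after adrenaline. Activity was defined as absence of premature beats and inhibition of disturbances versus controls. ED50 values, with confidence limits, were derived by Litchfield–Wilcoxon from three groups of six animals.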

Active and inactive are the calls of the source.

In the case of `Cl.Cl.O=C1N(CC(O)CN2CCN(c3ccc(F)cc3)CC2)CCC1(c1ccccc1)c1ccccc1` (stereo not given), the outcome in the test listed under Rattus norvegicus [1], with Rattus norvegicus [2], in the test listed under Rattus norvegicus [3], in the test listed under Rattus norvegicus [6] and with Rattus norvegicus [7] was inactive. The pKi in test [4] is given as 5.68; in test [5] it was 5.32.

Take `CC(C)NCC(O)COc1cccc2ccccc12` (stereo not given) [PROPRANOLOL]: in the test on Rattus norvegicus [8], the median effective dose (ED50) was 7.6 mg/kg.

On to `O=C1CCCN1CC(O)CN1CCN(C(c2ccccc2)c2ccccc2)CC1` (stereo not given), for which the figures for the pKi in test [4] and in test [5] were 6.57 and 5.27, respectively. Besides, the ED50 entry in the test on Rattus norvegicus [8] is “inactive”.

Take `O=C1CCCN1CC(O)CN1CCN(c2ccccc2)CC1` (stereo not given): the negative-log Ki (pKi) in test [4] is listed as 5.72; in test [5] it was 4.54. Besides, the ED50 with Rattus norvegicus [8] is 7.6 mg/kg.

As to `c1ccc(CC2=NCCN2)cc1` [TOLAZOLINE], the ED50 with Rattus norvegicus [8] stood at 1.05 mg/kg.
